Source: ChEMBL document CHEMBL1255258, “Aminoglycosides affect intracellular Salmonella enterica serovars typhimurium and virchow” (Antimicrob Agents Chemother, 2008)
≈ marks a conversion by molar mass, not a printed value. Calls of active or inactive are those of the source. The rule behind the calls is not given here.

Assays:
Salmonella typhimurium [1] = experiment: Antibacterial activity against Salmonella enterica serovars Typhimurium ATCC 14028 at pH 5.7 by broth dilution method; type: functional, Salmonella enterica subsp. enterica serovar Typhimurium
How it was run: (§1)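 Broth dilution MIC. Overnight cultures were diluted 1:100 in LB broth buffered with phosphate to pH 7 or 5.7, giving a final inoculum of ~10^6 CFU ml−1. Antibiotic range was 0 to 500 μg ml−1. Absorbance at 600 nm was read after 24 h at 37°C with shaking; mean of three experiments.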

[2] = (§2) Antibacterial activity against Salmonella enterica serovars virchow isolate 101591 at pH 5.7 by broth dilution method; type: functional, Salmonella enterica subsp. enterica serovar Virchow; how it was run: as §1
[3] = test system: Salmonella enterica subsp. enterica serovar Virchow; experiment: Reduction in light emission by Salmonella enterica serovars virchow isolate 101591 infected in mouse J774A.1 cells after 5 mins; type: functional, cell-based
How it was run: (§3)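 Salmonella carrying pChν1 infected J774 macrophages (100:1, polymyxin B wash). Cells were held in antibiotic-free RPMI for 10 min at 37°C. Homoserine lactone 500 ng ml−1 was added, and 20 min later aminoglycoside at 15, 50, 100 or 150 μg ml−1. Luminescence was read every 5 min to 40 or 60 min, as % of untreated wells. Triplicate wells, at least three experiments.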

Salmonella typhimurium [4] = experiment: Antibacterial activity against Salmonella enterica serovars Typhimurium ATCC 14028 infected in mouse J774A.1 cells at 50 ug/ml after 1hr; type: functional, organism-based; conditions: Salmonella enterica subsp. enterica serovar Typhimurium
How it was run: (§4)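 J774 macrophages were seeded overnight at 37°C in 5% CO2, then switched to antibiotic-free RPMI. They were infected at 100:1 with Salmonella grown in RPMI to OD600 about 1. Extracellular bacteria were removed with 5 μg ml−1 polymyxin B for 10 min. Aminoglycoside was given for 1 h. Cells were lysed in 1% Triton X-100 buffer, and 1:10 serial dilutions were plated on LB agar.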

Salmonella typhimurium [5] = experiment: Antibacterial activity against Salmonella enterica serovars Typhimurium ATCC 14028 infected in mouse J774A.1 macrophage assessed as log reduction in viable counts at 150 ug/ml after 1hr; type: functional, organism-based; conditions: Salmonella enterica subsp. enterica serovar Typhimurium; how it was run: as §4
[6] = (§5) Antibacterial activity against Salmonella enterica serovars virchow isolate 101591 at pH 7.0 by broth dilution method; type: functional, Salmonella enterica subsp. enterica serovar Virchow; how it was run: as §1
Salmonella typhimurium [7] = experiment: Antibacterial activity against Salmonella enterica serovars Typhimurium ATCC 14028 at pH 7.0 by bioluminescence assay; type: functional, organism-based, Salmonella enterica subsp. enterica serovar Typhimurium
How it was run: (§6)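 Overnight cultures carrying the pChν1 lux plasmid were diluted 1:100 in LB broth with 30 μg ml−1 chloramphenicol, adjusted to pH 7 or 5.7. Final titer was ~10^6 CFU ml−1, with antibiotic at 0 to 500 μg ml−1. After 1 h at 30°C, homoserine-lactone (100 ng ml−1) was added to induce light. EC50 was the concentration halving light emission at 60 min; mean of three experiments.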

Salmonella typhimurium [8] = experiment: Antibacterial activity against Salmonella enterica serovars Typhimurium ATCC 14028 at pH 5.7 by bioluminescence assay; type: functional, organism-based, Salmonella enterica subsp. enterica serovar Typhimurium; how it was run: as §6
[9] = Antibacterial activity against Salmonella enterica serovars virchow isolate 101591 at pH 5.7 by bioluminescence assay; type: functional, Salmonella enterica subsp. enterica serovar Virchow; how it was run: as §6
[10] = Antibacterial activity against Salmonella enterica serovars virchow isolate 101591 at pH 7.0 by bioluminescence assay; type: functional, Salmonella enterica subsp. enterica serovar Virchow; how it was run: as §6
[11] = test system: Salmonella enterica subsp. enterica serovar Virchow; experiment: Antibacterial activity against Salmonella enterica serovars virchow isolate 101591 infected in mouse J774A.1 cells at 50 ug/ml after 1hr; type: functional, cell-based; how it was run: as §4
[12] = test system: Salmonella enterica subsp. enterica serovar Virchow; experiment: Antibacterial activity against Salmonella enterica serovars virchow isolate 101591 infected in mouse J774A.1 macrophage assessed as log reduction in viable counts at 150 ug/ml after 1hr; type: functional; how it was run: as §4
Salmonella typhimurium [13] = experiment: Antibacterial activity against Salmonella enterica serovars Typhimurium ATCC 14028 assessed as log reduction in viable counts at 150 ug/ml after 1hr; type: functional, organism-based; conditions: Salmonella enterica subsp. enterica serovar Typhimurium
[14] = test system: Salmonella enterica subsp. enterica serovar Virchow; experiment: Antibacterial activity against Salmonella enterica serovars virchow isolate 101591 assessed as log reduction in viable counts at 150 ug/ml after 1hr; type: functional
Salmonella typhimurium [15] = experiment: Antibacterial activity against Salmonella enterica serovars Typhimurium ATCC 14028 at pH 7.0 by broth dilution method; type: functional, Salmonella enterica subsp. enterica serovar Typhimurium
How it was run: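 Broth dilution MIC in LB broth buffered with phosphate to pH 7. Overnight culture was diluted 1:100 to about 10^6 CFU ml−1 final, with antibiotic at 0 to 500 μg ml−1. A600 was read after 24 h at 37°C with shaking.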

Salmonella typhimurium [16] = experiment: Reduction in light emission by Salmonella enterica serovars Typhimurium ATCC 14028 infected in mouse J774A.1 cells at 15 ug/ml after 30 mins; type: functional, organism-based; conditions: Salmonella enterica subsp. enterica serovar Typhimurium; how it was run: as §3
[17] = test system: Salmonella enterica subsp. enterica serovar Virchow; experiment: Reduction in light emission by Salmonella enterica serovars virchow isolate 101591 at < 50 ug/ml; type: functional
[18] = test system: Salmonella enterica subsp. enterica serovar Virchow; experiment: as §2; type: functional; how it was run: as §1
[19] = test system: Salmonella enterica subsp. enterica serovar Virchow; experiment: Reduction in light emission by Salmonella enterica serovars virchow isolate 101591 after 5mins; type: functional
[20] = test system: Salmonella enterica subsp. enterica serovar Virchow; experiment: as §5; type: functional; how it was run: as §1
Salmonella typhimurium [21] = experiment: Reduction in light emission by Salmonella enterica serovars Typhimurium ATCC 14028 infected in mouse J774A.1 cells at 50 ug/ml after 30 mins; type: functional, organism-based; conditions: Salmonella enterica subsp. enterica serovar Typhimurium; how it was run: as §3
Salmonella typhimurium [22] = experiment: Reduction in light emission by Salmonella enterica serovars Typhimurium ATCC 14028 infected in mouse J774A.1 cells at 15 ug/ml after 40 mins; type: functional, organism-based; parameters: scale not given: the % may be the effect or the level left; conditions: Salmonella enterica subsp. enterica serovar Typhimurium; how it was run: as §3
Salmonella typhimurium [23] = experiment: Reduction in light emission by Salmonella enterica serovars Typhimurium ATCC 14028 at <= 30 ug/ml; type: functional, organism-based; conditions: Salmonella enterica subsp. enterica serovar Typhimurium
Salmonella typhimurium [24] = experiment: Reduction in light emission by Salmonella enterica serovars Typhimurium ATCC 14028 infected in mouse J774A.1 cells at 50 ug/ml within 5 mins; type: functional, organism-based; conditions: Salmonella enterica subsp. enterica serovar Typhimurium; how it was run: as §3
[25] = test system: Salmonella enterica subsp. enterica serovar Virchow; experiment: Reduction in light emission by Salmonella enterica serovars virchow isolate 101591 at >= 50 ug/ml after 40 mins; type: functional
Salmonella typhimurium [26] = experiment: Reduction in light emission by Salmonella enterica serovars Typhimurium ATCC 14028 infected in mouse Nramp deficient RAW 264.7 cells at 100 ug/ml; type: functional, organism-based; parameters: scale not given: the % may be the effect or the level left; conditions: Salmonella enterica subsp. enterica serovar Typhimurium
How it was run: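 RAW 264.7 macrophages, Nramp1+ (R37) or Nramp1-null (R21), were infected with serovar Typhimurium carrying pChν1. Homoserine lactone was 500 ng ml−1. Gentamicin 100 μg ml−1 was added 0.5 to 3 h after infection. Luminescence was read every 5 min, as a ratio to untreated control in the same cell line. Triplicate, at least three trials.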

Salmonella [27] = experiment: Antibacterial activity against Salmonella infected in mouse Nramp1 deficient RAW 264.7 cells assessed as log reduction in viable count at 100 ug/ml; type: functional, organism-based
Salmonella [28] = experiment: Antibacterial activity against Salmonella infected in mouse RAW 264.7 cells expressing Nramp1 assessed as log reduction in viable count at 100 ug/ml; type: functional, organism-based
Salmonella typhimurium [29] = experiment: Reduction in light emission by Salmonella enterica serovars Typhimurium ATCC 14028 infected in mouse J774A.1 cells at 50 ug/ml after 40 mins; type: functional, organism-based; conditions: Salmonella enterica subsp. enterica serovar Typhimurium; how it was run: as §3
Salmonella typhimurium [30] = experiment: Reduction in light emission by Salmonella enterica serovars Typhimurium ATCC 14028 after 5 mins; type: functional, organism-based; conditions: Salmonella enterica subsp. enterica serovar Typhimurium
Salmonella typhimurium [31] = experiment: Reduction in light emission by Salmonella enterica serovars Typhimurium ATCC 14028 at > 30 ug/ml after 40 mins; type: functional, organism-based; conditions: Salmonella enterica subsp. enterica serovar Typhimurium
[32] = Salmonella enterica, ATCC 14028, read-out: EC50
[33] = Salmonella enterica subsp. enterica serovar Typhimurium

Compound | MIC (Salmonella typhimurium [1]) | MIC [2] | Activity [3] | Activity (Salmonella typhimurium [4]) | Activity (Salmonella typhimurium [5]) | MIC [6] | EC50 (Salmonella typhimurium [7]; [32]) | EC50 (Salmonella typhimurium [8]; [32]) | EC50 [9] | EC50 [10] | Activity [11] | Activity [12] | Activity (Salmonella typhimurium [13]) | Activity [14] | MIC (Salmonella typhimurium [15]) | also measured
NC[C@H]1O[C@H](O[C@H]2[C@H](O)[C@@H](O[C@H]3O[C@H](CO)[C@@H](O)[C@H](N)[C@H]3O)[C@H](N)C[C@@H]2N)[C@H](N)C[C@@H]1O [TOBRAMYCIN] | 125 µg/mL (≈ 267 µM) | 250 µg/mL (≈ 535 µM) | Active | inactive | Active | 8 µg/mL (≈ 17.1 µM) | 1 µg/mL (≈ 2.14 µM) | 19 µg/mL (≈ 40.6 µM) | 75 µg/mL (≈ 160 µM) | 2.5 µg/mL (≈ 5.35 µM) | Active | Active | Active | Active | 4 µg/mL (≈ 8.56 µM) | –
GENTAMICIN [listing 1 of 2 here] | – | – | – | – | – | – | – | – | 85 µg/mL | 2 µg/mL | – | – | – | – | – | EC50 (Salmonella typhimurium [7]): 1 µg/mL; EC50 (Salmonella typhimurium [8]): 34 µg/mL
NC[C@H]1O[C@H](O[C@H]2[C@H](O)[C@@H](O[C@H]3O[C@H](CO)[C@@H](O)[C@H](N)[C@H]3O)[C@H](N)C[C@@H]2N)[C@H](O)[C@@H](O)[C@@H]1O [KANAMYCIN] | 250 µg/mL (≈ 516 µM) | 250 µg/mL (≈ 516 µM) | Active | inactive | Active | 16 µg/mL (≈ 33 µM) | 3.5 µg/mL (≈ 7.22 µM) | 29 µg/mL (≈ 59.9 µM) | 130 µg/mL (≈ 268 µM) | 6.5 µg/mL (≈ 13.4 µM) | Active | Active | Active | Active | 8 µg/mL (≈ 16.5 µM) | –
GENTAMICIN [listing 2 of 2 here] | – | – | – | inactive | Active | – | – | – | – | – | Active | Active | Active | Active | – | Activity (Salmonella typhimurium [16]): Active; Activity [17]: inactive; MIC (Salmonella typhimurium [1]; [33]): 125 µg/mL; MIC [18]: 125 µg/mL; Activity [19]: Active; MIC [20]: 8 µg/mL; Activity (Salmonella typhimurium [21]): Active; Activity (Salmonella typhimurium [22]): 20%; Activity (Salmonella typhimurium [23]): inactive; Activity (Salmonella typhimurium [24]): Active; Activity [25]: Active; Activity (Salmonella typhimurium [26]): 80%; FC (Salmonella [27]): 1.6; FC (Salmonella [28]): 0.4; Activity (Salmonella typhimurium [29]): Active; Activity (Salmonella typhimurium [30]): Active; MIC (Salmonella typhimurium [15]; [33]): 4 µg/mL; Activity (Salmonella typhimurium [31]): Active
